Experiments:
[1] = biological target: Histone deacetylase; assay: Inhibition of HDAC in human HeLa cells nuclear extract using Fluor de lys as substrate after 15 mins by fluorometric analysis; format: cell-based
[2] = test system: K562; assay: Antiproliferative activity against human K562 cells assessed as cell viability after 72 hrs by CellTitre-Glo luminescent assay; format: functional, cell-based
[3] = test system: A549; assay: Antiproliferative activity against human A549 cells assessed as cell viability after 72 hrs by CellTitre-Glo luminescent assay; format: functional, cell-based
[4] = Antiproliferative activity against human HCT116 cells assessed as cell viability after 72 hrs by CellTitre-Glo luminescent assay; format: functional, cell-based, HCT-116
[5] = Solubility of the compound at pH 4.5; format: physicochemical; conditions: buffer
[6] = biological target: T1, CYP1A2 (Homo sapiens, UniProt P05177); assay: Inhibition of human CYP1A2 using 3-cyano-7-ethoxycoumarin as substrate at 10 uM after 15 mins by fluorimetric analysis; format: ADME; conditions: probe 3-cyano-7-ethoxycoumarin
T1 sequence (P05177 whole entry): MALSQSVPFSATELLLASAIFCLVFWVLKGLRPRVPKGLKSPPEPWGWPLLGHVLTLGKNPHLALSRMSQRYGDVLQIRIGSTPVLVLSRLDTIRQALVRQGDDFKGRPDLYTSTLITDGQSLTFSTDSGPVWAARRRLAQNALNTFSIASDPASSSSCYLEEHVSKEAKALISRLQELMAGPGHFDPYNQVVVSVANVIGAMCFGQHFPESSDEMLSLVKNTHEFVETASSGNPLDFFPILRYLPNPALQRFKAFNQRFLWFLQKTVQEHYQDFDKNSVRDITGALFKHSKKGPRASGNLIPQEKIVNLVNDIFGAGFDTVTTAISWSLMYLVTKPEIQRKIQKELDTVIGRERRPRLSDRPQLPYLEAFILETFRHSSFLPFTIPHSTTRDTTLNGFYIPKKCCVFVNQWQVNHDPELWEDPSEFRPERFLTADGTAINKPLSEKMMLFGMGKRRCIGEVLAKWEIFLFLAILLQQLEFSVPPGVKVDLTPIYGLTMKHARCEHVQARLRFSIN
Method in brief: (§1)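 Test compounds at 10 µM in potassium phosphate buffer pH 7.4 with NADPH regenerating system (final 1.3 mM NADP⁺, 3.3 mM glucose 6-phosphate, 0.4 U/ml G6PDH); reaction started at 37 °C by adding Supersomes isoenzyme plus substrate. Enzyme and substrate amounts: CYP1A2 0.5 pmol, 5 µM CEC; CYP2C19 0.5 pmol, 25 µM CEC; CYP3A4 1 pmol, 50 µM BFC; CYP2D6 1.5 pmol, 1.5 µM AMMC. Stopped with acetonitrile/Tris base; fluorescence read; % inhibition versus enzyme without inhibitor; n≥2, mean.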

[7] = biological target: CYP2C19 (Homo sapiens, UniProt P33261); assay: Inhibition of human CYP2C19 using 3-cyano-7-ethoxycoumarin as substrate at 10 uM after 30 mins by fluorimetric analysis; format: ADME; conditions: probe 3-cyano-7-ethoxycoumarin; method in brief: as §1
[8] = biological target: CYP2D6 (Homo sapiens, UniProt P10635); assay: Inhibition of human CYP2D6 using 3-[2-(N,N-diethyl-N-methylamino)ethyl]-7-methoxy-4-methylcoumarin as substrate at 10 uM after 30 mins by fluorimetric analysis; format: ADME; method in brief: as §1
[9] = biological target: CYP3A4 (Homo sapiens, UniProt P08684); assay: Inhibition of human CYP3A4 using 7-benzyloxy-4-(trifluoromethyl)-coumarin as substrate at 10 uM after 30 mins by fluorimetric analysis; format: ADME; conditions: probe 7-benzyloxy-4-(trifluoromethyl)-coumarin; method in brief: as §1
[10] = Metabolic stability in mouse liver microsomes assessed as compound remaining at 1 uM preincubated for 10 mins measured after 30 mins by LC-MS/MS analysis; format: ADME; conditions: liver microsomes, read-out: Stability
Method in brief: (§2)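 Compound at 1 µM pre-incubated 10 min at 37 °C in potassium phosphate buffer pH 7.4 with 0.5 mg/mL mouse or human hepatic microsomes. Parent quantified by LC-MS/MS (ESI+, MRM, verapamil internal standard). % remaining = peak area at 30 min / area at 0 min × 100; n≥2, mean.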

[11] = Metabolic stability in human liver microsomes assessed as compound remaining at 1 uM preincubated for 10 mins measured after 30 mins by LC-MS/MS analysis; format: ADME; conditions: liver microsomes, read-out: Stability; method in brief: as §2

CYP3A4, sequence (P08684 whole entry): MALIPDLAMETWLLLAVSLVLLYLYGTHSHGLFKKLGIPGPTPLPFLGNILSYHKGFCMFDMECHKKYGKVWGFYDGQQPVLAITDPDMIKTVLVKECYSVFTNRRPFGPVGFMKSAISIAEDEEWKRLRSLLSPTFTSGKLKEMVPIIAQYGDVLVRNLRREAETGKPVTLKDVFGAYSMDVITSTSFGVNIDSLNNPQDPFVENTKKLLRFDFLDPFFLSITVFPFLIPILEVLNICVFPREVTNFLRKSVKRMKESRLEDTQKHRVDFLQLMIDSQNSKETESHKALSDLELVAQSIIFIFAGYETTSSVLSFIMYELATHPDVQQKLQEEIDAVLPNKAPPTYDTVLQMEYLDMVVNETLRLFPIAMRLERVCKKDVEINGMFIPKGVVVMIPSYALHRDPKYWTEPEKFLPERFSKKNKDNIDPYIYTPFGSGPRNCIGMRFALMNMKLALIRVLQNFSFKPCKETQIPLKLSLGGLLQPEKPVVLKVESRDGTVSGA
CYP2C19, sequence (P33261 whole entry): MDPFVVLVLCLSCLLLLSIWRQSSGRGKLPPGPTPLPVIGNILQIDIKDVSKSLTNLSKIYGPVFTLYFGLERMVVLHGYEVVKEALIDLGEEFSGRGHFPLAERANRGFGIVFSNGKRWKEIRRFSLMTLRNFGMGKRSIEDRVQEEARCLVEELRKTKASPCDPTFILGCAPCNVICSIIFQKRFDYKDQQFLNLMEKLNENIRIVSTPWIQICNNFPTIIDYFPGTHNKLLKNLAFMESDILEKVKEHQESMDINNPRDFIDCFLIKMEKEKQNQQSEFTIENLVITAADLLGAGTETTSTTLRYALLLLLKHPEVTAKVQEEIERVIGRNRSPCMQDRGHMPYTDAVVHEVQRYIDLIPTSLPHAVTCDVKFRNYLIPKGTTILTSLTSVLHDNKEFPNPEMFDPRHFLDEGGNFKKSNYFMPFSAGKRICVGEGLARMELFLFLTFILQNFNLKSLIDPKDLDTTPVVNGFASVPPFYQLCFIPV
CYP2D6, sequence (P10635 whole entry): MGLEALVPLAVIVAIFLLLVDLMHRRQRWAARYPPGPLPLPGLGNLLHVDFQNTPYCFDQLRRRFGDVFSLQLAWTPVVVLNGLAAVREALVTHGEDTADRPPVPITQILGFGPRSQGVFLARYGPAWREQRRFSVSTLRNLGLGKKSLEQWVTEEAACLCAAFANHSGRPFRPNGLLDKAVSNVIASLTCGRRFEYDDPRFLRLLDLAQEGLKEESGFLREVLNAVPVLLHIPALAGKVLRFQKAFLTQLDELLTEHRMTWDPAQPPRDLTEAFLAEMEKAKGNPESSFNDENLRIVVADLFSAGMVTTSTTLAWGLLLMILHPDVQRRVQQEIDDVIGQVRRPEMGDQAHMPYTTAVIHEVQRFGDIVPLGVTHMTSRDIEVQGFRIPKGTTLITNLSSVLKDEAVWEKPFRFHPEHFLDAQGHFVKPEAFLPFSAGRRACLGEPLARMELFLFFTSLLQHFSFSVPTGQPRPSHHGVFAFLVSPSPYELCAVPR

SMILES	IC50 [1]	IC50 ([2]; Homo sapiens, K562, 72 h)	IC50 ([3]; Homo sapiens, A549, 72 h)	solubility [5]	inhibition at 0.25 h, 10 µM [6]	inhibition at 0.5 h, 10 µM [7]	inhibition at 0.5 h, 10 µM [8]	inhibition at 0.5 h, 10 µM [9]	remaining at 0.5 h, 1 µM [10]	remaining at 0.5 h, 1 µM [11]	IC50 ([2]; k562)	IC50 ([3]; a549)	IC50 ([4]; Homo sapiens, HCT-116, 72 h)	IC50 ([4]; hct-116)
O=C(/C=C/c1ccc2c(c1)C(=O)CC1(CCN(Cc3ccc(F)cc3)C1)O2)NO (centres undefined)	196 nM	283 nM	642 nM										178 nM	
O=C(/C=C/c1ccc2c(c1)C(=O)CC1(CCCN(Cc3ccccc3)C1)O2)NO (racemic)	56 nM	430 nM	839 nM										385 nM	
O=C(/C=C/c1ccc2c(c1)C(=O)CC1(CCCN(Cc3ccccc3)C1)O2)NO (single isomer, unassigned; (-))	84 nM										441 nM	1060 nM		326 nM
Cn1cc(CN2CCC3(CC(=O)c4cc(/C=C/C(=O)NO)ccc4O3)C2)c2ccccc21 (racemic)	85 nM	51 nM	180 nM						8%	16%			47 nM	
O=C(/C=C/c1ccc2c(c1)C(=O)CC1(CN(Cc3ccccc3)C1)O2)NO	67 nM	175 nM	245 nM	> 500 µM	5%	40%	64%	53%	44%	44%			76 nM	
Cn1cc(CN2CC3(CC(=O)c4cc(/C=C/C(=O)NO)ccc4O3)C2)c2ccccc21	62 nM	46 nM	242 nM	> 500 µM	8%	68%	74%	84%	27%	51%			78 nM	
O=C(/C=C/c1ccc2c(c1)C(=O)CC1(CCCN(C(=O)c3ccccc3)C1)O2)NO (racemic)	165 nM	2010 nM	4130 nM										1330 nM	
Cn1cc(CN2CCCC3(CC2)CC(=O)c2cc(/C=C/C(=O)NO)ccc2O3)c2ccccc21 (racemic)	114 nM	46 nM	260 nM						19%	< 30%			60 nM	
O=C(/C=C/c1ccc2c(c1)C(=O)CC1(CCCNCC1)O2)NO (racemic)	134 nM	5990 nM	3120 nM										1080 nM	
O=C(/C=C/c1ccc2c(c1)C(=O)CC1(CCCN(CCc3ccccc3)C1)O2)NO (racemic)	1 nM	106 nM	157 nM						19%	16%			52 nM	
O=C(/C=C/c1ccc2c(c1)C(=O)CC1(CN(Cc3ccc(F)cc3)C1)O2)NO	130 nM	301 nM	684 nM										190 nM	
O=C(/C=C/c1ccc2c(c1)C(=O)CC1(CCCN(C(=O)c3ccccc3)CC1)O2)NO (racemic)	110 nM	1110 nM	3780 nM										617 nM	
O=C(/C=C/c1ccc2c(c1)C(=O)CC1(CCCN(Cc3ccc(F)cc3)C1)O2)NO (racemic)	34 nM	552 nM	1160 nM										372 nM	
O=C(CCCCCCC(=O)Nc1ccccc1)NO [VORINOSTAT]					25%	69%	25%	35%	82%	93%				
O=C(/C=C/c1ccc2c(c1)C(=O)CC1(CN(CCc3ccccc3)C1)O2)NO	219 nM	250 nM	896 nM										220 nM	
O=C(/C=C/c1ccc2c(c1)C(=O)CC1(CCCN(Cc3ccc(F)cc3)CC1)O2)NO (racemic)	149 nM	144 nM	333 nM						25%	11%			63 nM	
Cn1cc(CN2CCCC3(CC(=O)c4cc(/C=C/C(=O)NO)ccc4O3)C2)c2ccccc21 (racemic)	183 nM	147 nM	425 nM						23%	19%			78 nM	
O=C(/C=C/c1ccc2c(c1)C(=O)CC1(CCN(C(=O)c3ccccc3)C1)O2)NO (racemic)	187 nM	533 nM	2110 nM										510 nM	
O=C(/C=C/c1ccc2c(c1)C(=O)CC1(CCCN(Cc3ccccc3)C1)O2)NO (stereo in doubt; 33j)	143 nM										523 nM	1460 nM		447 nM

Now from value to compound, other results behind:

IC50 [1]	IC50 ([2]; Homo sapiens, K562, 72 h)	IC50 ([3]; Homo sapiens, A549, 72 h)	solubility [5]	inhibition at 0.25 h, 10 µM [6]	inhibition at 0.5 h, 10 µM [7]	inhibition at 0.5 h, 10 µM [8]	inhibition at 0.5 h, 10 µM [9]	remaining at 0.5 h, 1 µM [10]	remaining at 0.5 h, 1 µM [11]	IC50 ([2]; k562)	IC50 ([3]; a549)	SMILES	IC50 ([4]; Homo sapiens, HCT-116, 72 h)	IC50 ([4]; hct-116)
300 nM	1660 nM	5750 nM										CCOC(=O)N1CCCC2(CC1)CC(=O)c1cc(/C=C/C(=O)NO)ccc1O2 (racemic)	1010 nM	
237 nM	56 nM	103 nM	> 500 µM	5%	12%	14%	51%	72%	42%			CN1CCCC2(CC(=O)c3cc(/C=C/C(=O)NO)ccc3O2)C1 (racemic)	63 nM	
323 nM	5180 nM	20100 nM										CC(=O)N1CCCC2(CC1)CC(=O)c1cc(/C=C/C(=O)NO)ccc1O2 (racemic)	3510 nM	
150 nM	721 nM	837 nM										CCOC(=O)N1CCC2(CC(=O)c3cc(/C=C/C(=O)NO)ccc3O2)C1 (racemic)	351 nM	
131 nM	4140 nM	2320 nM										O=C(/C=C/c1ccc2c(c1)C(=O)CC1(CCNC1)O2)NO (racemic)	2270 nM	
168 nM	168 nM	429 nM										CN1CC2(CC(=O)c3cc(/C=C/C(=O)NO)ccc3O2)C1	178 nM	
119 nM	198 nM	357 nM										CN1CCC2(CC(=O)c3cc(/C=C/C(=O)NO)ccc3O2)C1 (racemic)	146 nM	
207 nM	5600 nM	14500 nM										CC(=O)N1CCCC2(CC(=O)c3cc(/C=C/C(=O)NO)ccc3O2)C1 (racemic)	3240 nM	
485 nM	15100 nM	47700 nM										CC(=O)N1CC2(CC(=O)c3cc(/C=C/C(=O)NO)ccc3O2)C1	10500 nM	
232 nM	936 nM	2280 nM										CCOC(=O)N1CCCC2(CC(=O)c3cc(/C=C/C(=O)NO)ccc3O2)C1 (racemic)	678 nM	
955 nM	> 50000 nM	> 50000 nM										CC(=O)N1CCC2(CC(=O)c3cc(/C=C/C(=O)NO)ccc3O2)C1 (racemic)	> 50000 nM	
81 nM	376 nM	1330 nM										O=C(/C=C/c1ccc2c(c1)C(=O)CC1(CN(C(=O)c3ccccc3)C1)O2)NO	294 nM	
228 nM	2580 nM	8580 nM										O=C(/C=C/c1ccc2c(c1)C(=O)CC1(CNC1)O2)NO	3680 nM	
286 nM	1880 nM	4870 nM										CCOC(=O)N1CC2(CC(=O)c3cc(/C=C/C(=O)NO)ccc3O2)C1	1230 nM	
136 nM	555 nM	714 nM										O=C(/C=C/c1ccc2c(c1)C(=O)CC1(CCCNC1)O2)NO (racemic)	228 nM	
